# Screens from PubChem BioAssay.
# CHOP UPR activ: activators of apoptotic arm of unfolded protein response (CHOP) | 0.34% of 330,000 active | CHO-CHOP luciferase reporter, UPR activation, luminescence; percent of tunicamycin response over DMSO baseline | activation, % at 10 µM;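 active means at 10 µM dose, activation of 40% or more, normalized to positive control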;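 further: 100% = tunicamycin at 10 µg/mL and 0% = DMSO alone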
#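 Test system: CHO CHOP reporter cells. Input: 500 CHO-CHOP cells per well. Medium: F12 with 10% FBS. Technique: luciferase luminescence. Measure: percent activation relative to tunicamycin control. Dosing: 10 µM compound, 0.5% DMSO. Timing: 16-18 h cell attachment, then 6 h compound exposure, 37 °C.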
# UPR XBP1 act: activators of adaptive arm of unfolded protein response (XBP1); CHO-XBP1 luciferase reporter, IRE1-XBP1 UPR activation, luminescence; percent of tunicamycin response, DMSO as zero; activation, % at 20 µM; 0.33% of 330,000 active;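 active means versus positive control, 20 µM dose yields 30% or more activation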;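 further: 100% = tunicamycin at 10 µg/mL and 0% = DMSO only wells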
#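 Assay system: CHO-XBP1 luciferase reporter cells; Schedule: 6 h treatment, 37 °C; Detection: glow luminescence from Steady-Glo reagent; Benchmarks: high control tunicamycin 10 µg/mL final, low control DMSO vehicle only.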
# CHOP inhibitor: blocks CHOP induction under ER stress | inhibition, % at 10 µM | 3.8% of 220,000 active | CHO-K1 CHOP-promoter luciferase, tunicamycin-induced, 15-18 h;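 active means compounds that reduced the stress-induced luciferase reporter signal by more than about 70% of percent inhibition, limit read from the data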;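 further: 0% = tunicamycin plus vehicle and 100% = wells without tunicamycin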
# PvdQ acylase: P. aeruginosa PvdQ acylase inhibition; purified PvdQ acylase, fluorescence plate reader; inhibition, % at 10 µM; 0.063% of 340,000 active; in the data active means inhibition above about 30%, passing the limit was not always enough;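 further: 0% = vehicle neutral wells and 100% = reference inhibitor wells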
# Numbers without * were called inactive; / = no result shown. Many of the other results were omitted from the sample, so hits are more common in it than they were.
SMILES,CHOP UPR activ,UPR XBP1 act,CHOP inhibitor,PvdQ acylase
O=c1c2ccccc2nc(/C=C/c2ccc(O)cc2)n1-c1ccc(O)cc1,7,4,/,-4
CC12CNCC(C)(CNC1)C2O (centres undefined),-1,1,88*,-11
CCCCn1c(N)c(C(=O)OCCOC)c2nc3ccccc3nc21,0,1,-9,/
NC(CCP(=O)(O)O)C(=O)O (centres undefined),/,/,-2,/
CC(Cc1ccccc1)[n+]1cc(/N=C(\[O-])Nc2ccccc2)on1 (centres undefined),3,0,18,8
CCn1cnc2c(Nc3cccc(Cl)c3)nc(N[C@@H]3CCCC[C@@H]3N)nc21,/,/,-5,/
CCCCCSc1cc(OC)c(CCNC)cc1OC,1,0,17,-12
O=c1[nH]c(=S)n(CCC2=CCCCC2)c(O)c1/C=N/Nc1ccccc1,1,-4,73*,8
FCCN(CCF)c1cccc(Cl)c1,0,-6,5,/
C=CCN1C(=O)/C(=C/c2cccs2)C(=O)NC1=S,/,/,80*,2
COc1ccc(C)cc1NC(=O)N1CCC2(CC1)OCCO2,-2,-2,46,-14
Cc1ccc(/C=C2/C(=O)NC(=O)N(CCc3ccc(F)cc3)C2=O)o1,1,-2,83*,-20
Cn1cccc1/C=C1\C(=O)NC(=O)N(CCC2=CCCCC2)C1=O,/,/,49,-2
CC(C)CC(=O)NC(Oc1ccc(Cl)cc1)C(Cl)(Cl)Cl (centres undefined),0,-2,72*,-9
Cc1ccc(S(=O)(=O)NCCC(=O)Nc2ccc(Cl)cc2C(=O)c2ccccc2)cc1,1,-3,94*,-18
CCCCC1(CCCC)C(=O)NC(=Nc2cccc(C)c2)NC1=O,1,4,80*,-3
Cc1ccc(/C=C2\C(=O)NC(=S)N(c3ccccc3F)C2=O)s1,/,/,107*,-3
NCCCP(=O)(O)O,/,/,-35,/
Cc1cccc(OP(=O)(Oc2ccccc2)OC(c2ccccc2)C(F)(F)F)c1 (centres undefined),1,-4,76*,-9
CC(C)CCn1c(=O)c(C(=O)Nc2ccccc2S(N)(=O)=O)c(O)c2ccccc21,17,6,92*,-12
C[C@]12CCC3C(CC[C@H]4C[C@H](O)CC[C@]34C)C1CC[C@@H]2C(=O)CO (some centres undefined),/,/,8,/
CC1CN=C(Nc2ccc(F)c(Cl)c2)S1 (centres undefined),0,0,-3,24
CCOC(=O)C1=C(N)Oc2cc(C)oc(=O)c2C12C(=O)N1c3c(cccc32)C(C)CC1(C)C (centres undefined),-1,-2,83*,-18
COc1ccccc1C=C1C(=O)NC(=S)NC1=O,/,/,/,6
O=c1[nH]c(=O)n(-c2ccccc2)c(O)c1/C=C/C=Nc1ccccc1,0,-2,-1,-12
SMILES,CHOP UPR activ,UPR XBP1 act,CHOP inhibitor,PvdQ acylase
CCCN(CCC)[C@@H]1CCc2c(F)ccc(O)c2C1,/,/,-15,/
CCOC(=O)C1=C(N)Oc2cc(C)oc(=O)c2C12C(=O)N1c3c(cc(OC)cc32)C(C)=CC1(C)C (centres undefined),0,0,76*,-1
CCCCCn1c(=O)c(C(=O)Nc2ccccc2Cl)c(O)c2ccccc21,9,0,/,-15
CCOC(=O)c1c(NC(NC(=O)CF)C(Cl)(Cl)Cl)sc2c1CCCC2 (centres undefined),-1,-4,74*,-6
O=c1[nH]c(=S)n(CCC2=CCCCC2)c(O)c1C=NC1CCN(Cc2ccccc2)CC1,3,1,81*,1
NC(=S)c1cn(C2OC(CO)C(O)C2O)c2ncnc(N)c12 (centres undefined),/,/,105*,-8
COc1ccc2c(c1)C13CCCCC1C(C2)N(C)CC3 (centres undefined),/,/,-7,/
CC(C)C(=O)c1cn(Cc2ccccc2C#N)c2ccccc12,-3,-7,77*,-11
C/C1=C\[C@@H](C)C/C=C/[C@H]2[C@@H]3O[C@]3(C)[C@@H](C)[C@H]3[C@H](Cc4c[nH]c5ccccc45)NC(=O)[C@]32C(=O)/C=C/C(=O)[C@@H]1O,-9,-8,105*,1
CCCCCCn1c(N)c(C(=O)NCCN2CCOCC2)c2nc3ccccc3nc21,-2,4,86*,-28
